pIC50: −log10 of the molar value.
What was measured:
Plasmodium yoelii yoelii = experiment: Antimicrobial activity against Plasmodium yoelii 265 liver infected in mammalian hepatocytes after 48 hrs; assay type: functional, organism-based; conditions: Plasmodium yoelii, 265, Hepatocyte
[1] = Cytotoxicity against Hepatocyte cells assessed as cell viability by MTT assay; assay type: cell-based; conditions: hepatocytes; read-out: TC50 (the source's name)
In short: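 MTT assay in mouse hepatocyte cultures prepared as for infection. Drugs at eight concentrations from 6.4 x 10–3 to 100 µM, triplicate wells. MTT 0.5 mg/ml (final) added for 4 h at 37°C, cells taken up in ethanol/DMSO 50/50, absorbance 550 nm with 620 nm reference. Viability expressed as percent of drug-free controls; TC50 by linear regression.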

[2] = Selectivity index, ratio of TC50 for hepatocytes to IC50 for Plasmodium yoelii; design: species or system Hepatocyte
In short: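 SI calculated as hepatocyte TC50 (MTT, mouse hepatocytes) divided by liver-stage IC50 against P. yoelii yoelii, both measured in this work.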

Plasmodium falciparum = experiment: Antimicrobial activity against Plasmodium falciparum NF54 schizonts in mammalian hepatocytes after 96 hrs; assay type: functional, organism-based; conditions: NF54, Hepatocyte
In short: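 Primary hepatocytes isolated by collagenase perfusion, 10^5 cells per chamber-slide well, held 24 h at 37°C, 4% CO2, then infected with 9 x 10^4 NF54 sporozoites dissected from salivary glands of infected Anopheles stephensi. Drugs added at infection to duplicate cultures, seven concentrations from 1 x 10^-6 to 30 µM, renewed daily. Methanol-fixed; HSPi72 serum with FITC anti-mouse IgG; schizonts counted; IC50 by linear regression.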

SMILES: CC(CCc1ccc(O)cc1)NCCc1ccc(O)c(O)c1 (stereo unspecified) [DOBUTAMINE]
- pIC50 (Plasmodium yoelii yoelii): 8.43
- CC50 [1]: > 100 µM
- Selectivity Index [2]: >27000

SMILES: O=C1C(O)=C([C@H]2CC[C@H](c3ccc(Cl)cc3)CC2)C(=O)c2ccccc21 [ATOVAQUONE]
- pIC50 (Plasmodium yoelii yoelii): 7.24
- CC50 [1]: 16.5 µM
- Selectivity Index [2]: 289

SMILES: CC[C@]1(O)C[C@@H]2CN(CCc3c([nH]c4ccccc34)[C@@](C(=O)OC)(c3cc4c(cc3OC)N(C)[C@H]3[C@@](O)(C(=O)OC)[C@H](OC(C)=O)[C@]5(CC)C=CCN6CC[C@]43[C@@H]65)C2)C1 [VINBLASTINE]
- pIC50 (Plasmodium yoelii yoelii): 5.10
- CC50 [1]: 54.5 µM
- Selectivity Index [2]: 6.85

SMILES: CC(Cc1ccc(O)c(O)c1)C(C)Cc1ccc(O)c(O)c1 (stereo unspecified) [NORDIHYDROGUAIARETIC ACID]
- pIC50 (Plasmodium yoelii yoelii): 4.52
- CC50 [1]: > 100 µM
- Selectivity Index [2]: >3.33

SMILES: Clc1ccc(COC(Cn2ccnc2)c2ccc(Cl)cc2Cl)c(Cl)c1 (stereo unspecified) [MICONAZOLE]
- pIC50 (Plasmodium yoelii yoelii): 8.69
- CC50 [1]: 70.4 µM
- Selectivity Index [2]: 34700

SMILES: CC(C)(C)NC(=O)[C@@H]1CN(Cc2cccnc2)CCN1C[C@@H](O)C[C@@H](Cc1ccccc1)C(=O)N[C@H]1c2ccccc2C[C@H]1O
- pIC50 (Plasmodium yoelii yoelii): 5.30
- CC50 [1]: 8.77 µM

SMILES: CO[C@@H]1C[C@@H](C[C@H]2CC[C@H](C)[C@H]([C@@H](C)C(=O)O)O2)O[C@]2(O[C@](C)([C@H]3CC[C@@](C)([C@@H]4O[C@@H]([C@H]5O[C@@](O)(CO)[C@H](C)C[C@@H]5C)C[C@@H]4C)O3)C[C@H]2C)[C@@H]1C [NIGERICIN]
- pIC50 (Plasmodium yoelii yoelii): > 12.00
- CC50 [1]: 13.2 µM
- pIC50 (Plasmodium falciparum): > 12.00
- Selectivity Index [2]: >13200000

SMILES: CCOC(=O)NC(=S)Nc1ccccc1NC(=S)NC(=O)OCC [THIOPHANATE]
- pIC50 (Plasmodium yoelii yoelii): 4.52
- CC50 [1]: > 100 µM
- Selectivity Index [2]: >3.33

SMILES: CC[C@@]1([C@@H]2O[C@@H]([C@H]3O[C@@](O)(CO)[C@H](C)C[C@@H]3C)C[C@@H]2C)CC[C@H]([C@]2(C)CC[C@]3(C[C@H](O)[C@@H](C)[C@@H]([C@@H](C)[C@@H](OC)[C@H](C)C(=O)O)O3)O2)O1 [MONENSIN]
- pIC50 (Plasmodium yoelii yoelii): > 12.00
- CC50 [1]: > 32 µM
- pIC50 (Plasmodium falciparum): > 12.00
- Selectivity Index [2]: >32000000

SMILES: C=CC(C)(C)c1cc(/C=C/C(=O)c2ccc(O)cc2)c(OC)cc1O [LICOAGROCHACONE A]
- pIC50 (Plasmodium yoelii yoelii): 9.03
- CC50 [1]: 63.4 µM
- Selectivity Index [2]: 68300

SMILES: COc1cc(NC(C)CCCN)c2ncccc2c1 (stereo unspecified) [PRIMAQUINE]
- CC50 [1]: 12.5 µM

SMILES: CC[C@H](C)[C@H](NC(=O)[C@H]([C@@H](C)CC)N(C)C(C)=O)C(=O)N[C@H](C(=O)N[C@@H](CC(C)C)C(=O)[C@@]1(C)CO1)[C@@H](C)O [EPOXOMYCIN]
- pIC50 (Plasmodium yoelii yoelii): 5.40
- CC50 [1]: 47.3 µM
- Selectivity Index [2]: 11.97

SMILES: CC(C)c1nc(CN(C)C(=O)N[C@H](C(=O)N[C@@H](Cc2ccccc2)C[C@H](O)[C@H](Cc2ccccc2)NC(=O)OCc2cncs2)C(C)C)cs1 [RITONAVIR]
- pIC50 (Plasmodium yoelii yoelii): 7.47

SMILES: COC(=O)Nc1nc2cc(Sc3ccccc3)ccc2[nH]1 [FENBENDAZOLE]
- pIC50 (Plasmodium yoelii yoelii): 4.52
- CC50 [1]: > 100 µM
- Selectivity Index [2]: >3.33

SMILES: COCC(=O)O[C@]1(CCN(C)CCCc2nc3ccccc3[nH]2)CCc2cc(F)ccc2[C@@H]1C(C)C [MIBEFRADIL]
- pIC50 (Plasmodium yoelii yoelii): 9.06
- CC50 [1]: 67.9 µM
- Selectivity Index [2]: 77000

SMILES: CCN(CC)CCCC(C)Nc1c2ccc(Cl)cc2nc2ccc(OC)cc12 (stereo unspecified) [QUINACRINE]
- pIC50 (Plasmodium yoelii yoelii): 4.52
- CC50 [1]: > 11.6 µM
- Selectivity Index [2]: >0.38

SMILES: CC(N)C12CC3CC(CC(C3)C1)C2 (stereo unspecified) [RIMANTADINE]
- pIC50 (Plasmodium yoelii yoelii): 7.45
- CC50 [1]: > 100 µM
- Selectivity Index [2]: >3.33

SMILES: CC(C)Nc1cccnc1N1CCN(C(=O)c2cc3cc(NS(C)(=O)=O)ccc3[nH]2)CC1 [DELAVIRDINE]
- pIC50 (Plasmodium yoelii yoelii): 9.07
- CC50 [1]: > 100 µM
- Selectivity Index [2]: >118000

— ChEMBL document CHEMBL1255292, “New active drugs against liver stages of Plasmodium predicted by molecular topology” (Antimicrob Agents Chemother, 2008)
